Source: PubChem BioAssay (several laboratories)
SENP1 FRET inh = blocks the human SENP1 SUMO protease catalytic domain; recombinant SENP1 catalytic domain, CyPet-SUMO1-YPet FRET cleavage; inhibition, % at 10 µM; 360,000 compounds, 0.21% hits; Q9P0U3;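 active = inhibition at least 30% at 10 µM, raw YFP signal under a set limit, fluorescence ratio 0.5 to 1.5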;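 also: 0% = enzyme with DMSO and 100% = no enzyme wells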
Target sequence (Q9P0U3 419-644 limits assumed): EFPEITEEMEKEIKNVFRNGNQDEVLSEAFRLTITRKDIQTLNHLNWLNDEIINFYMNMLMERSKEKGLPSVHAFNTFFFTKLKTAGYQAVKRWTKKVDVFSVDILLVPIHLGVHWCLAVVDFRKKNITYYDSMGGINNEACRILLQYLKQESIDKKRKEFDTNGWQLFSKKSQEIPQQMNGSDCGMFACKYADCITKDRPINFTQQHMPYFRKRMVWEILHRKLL
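Test system: hSENP1 catalytic domain, recombinant; Amount: 20 pM final SENP1 enzyme; Medium: Tris pH 8 buffer plus EDTA, NaCl, BME, BSA, NP40, catalase; Schedule: 50 min enzyme reaction, room temperature, light-protected; Technique: FRET fluorescence in CFP and YFP emission channels; Controls: no-enzyme wells low, DMSO-plus-enzyme wells high control.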
ATG4B inhibitor = ATG4B (human) cysteine protease inhibition; inhibition, % at 8.33 µM; 340,000 compounds, 0.51% hits; Q9Y4P1; AID 504462; ATG4B cleavage of LC3-PLA2, NBD-HPC fluorescence, 1 h; in the data active = inhibition above about 40%
Target sequence (Q9Y4P1 whole entry, looked up): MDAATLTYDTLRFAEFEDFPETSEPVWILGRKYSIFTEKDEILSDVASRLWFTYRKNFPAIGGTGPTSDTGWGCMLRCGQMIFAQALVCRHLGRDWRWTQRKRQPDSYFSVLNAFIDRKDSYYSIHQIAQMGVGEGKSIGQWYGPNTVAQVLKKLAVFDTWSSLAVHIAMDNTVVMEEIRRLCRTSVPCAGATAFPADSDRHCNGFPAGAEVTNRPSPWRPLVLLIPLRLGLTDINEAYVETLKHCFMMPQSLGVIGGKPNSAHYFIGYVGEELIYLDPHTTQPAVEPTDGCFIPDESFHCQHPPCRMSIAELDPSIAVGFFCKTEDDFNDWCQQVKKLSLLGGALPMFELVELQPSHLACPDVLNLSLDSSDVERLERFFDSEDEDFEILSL
GRIN3A LBD mod = NR3A (human) ligand-binding domain modulation; 340,000 compounds, 2.5% hits; NR3A LBD differential scanning fluorimetry, Tm shift; 0% = protein alone, 100% = glycine-bound protein; Tm shift relative to glycine control, % at 25 µM;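 active = melting temperature shift of at least 10% of the positive control shift, at one fixed dose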
UCH37 DUB inh = human UCH37 deubiquitinating enzyme inhibition | Q9Y5K5 | 330,000 compounds, 0.33% hits | purified proteasome/UCH37, Ub-AMC cleavage fluorescence | inhibition, % (test concentration not listed);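 active = mean inhibition over replicate wells above about 20%, limit read from the data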;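 also: 0% = compound-free wells with enzyme and 100% = wells lacking proteasome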
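Schedule: 30 min plus 25 min, room temperature / Material: human UCH37 within purified proteasomes / Technique: AMC fluorescence intensity at 355/460 nm / Buffer or medium: pH 7.4 Tris-HCl (50 mM) with ovalbumin, ATP-MgCl2, DTT / Controls: wells without proteasome as full block, compound-free enzyme plus substrate as uninhibited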
NadD inh = inhibitors of Staphylococcus aureus NadD | 360,000 compounds, 0.78% hits | inhibition, % at 20 µM | AID 602399 | purified NadD enzyme, colorimetric absorbance read-out; in the data active = inhibition above about 26%
* marks the source's active call; other numbers are inactive results. Compounds with a hit are over-represented: about 3.6% of the library has one in this group of screens.

Screening Cc1ccc(S(=O)(=O)c2cc3c(=O)n4cccc(C)c4nc3n(Cc3ccncc3)c2=N)cc1 returned SENP1 FRET inh -25, ATG4B inhibitor -5, GRIN3A LBD mod 11* and NadD inh 7.
`Oc1cccc2ccc(/C=C/c3ccccc3Br)nc12` gave SENP1 FRET inh 2, ATG4B inhibitor 1, GRIN3A LBD mod 14*, UCH37 DUB inh -1 and NadD inh 2.
For CCOC(=O)Cn1cnc2c(cnn2-c2ccc(Cl)cc2)c1=O the results were SENP1 FRET inh 1, ATG4B inhibitor 4, GRIN3A LBD mod -1, UCH37 DUB inh 0 and NadD inh -4.
COc1cc(C(=O)NN=Cc2ccc(OC(=O)c3ccccc3Cl)cc2)ccc1O was read as UCH37 DUB inh 3.
`Cc1cc(CCNC=O)c(C)c2c1oc1ccccc12` gave SENP1 FRET inh -2, ATG4B inhibitor -6, GRIN3A LBD mod 13* and NadD inh -1.
`Cc1ccc(/C=C/C(=O)NC(=S)Nc2ccccc2C(=O)NC2CCCCC2)cc1` gave SENP1 FRET inh -3, ATG4B inhibitor -11, GRIN3A LBD mod 1, UCH37 DUB inh 3 and NadD inh -2.
For COc1cc(C=NNC(=O)c2cc3ccccc3[nH]2)ccc1O the results were UCH37 DUB inh -19.
For COc1ccc(/C=C2\SC(=S)N(C(Cc3ccccc3)C(=O)O)C2=O)cc1 (stereo not given) the results were SENP1 FRET inh -16, ATG4B inhibitor 16, GRIN3A LBD mod 1, UCH37 DUB inh 8 and NadD inh 8.
For O=C(Nc1nccs1)c1cn(-c2ccccc2)nc1-c1ccccc1 the results were SENP1 FRET inh 2, ATG4B inhibitor -2, GRIN3A LBD mod -3, UCH37 DUB inh 1 and NadD inh 3.
Cn1c(=O)[nH]c(=O)c2c1nc(NCc1ccccc1)n2CC(O)c1ccccc1 (stereo not given) was read as SENP1 FRET inh 2, ATG4B inhibitor -5, GRIN3A LBD mod 11*, UCH37 DUB inh 5 and NadD inh -5.
Screening CON=CCC(=O)Nc1ccc(F)cc1 returned UCH37 DUB inh 2.
Screening CN(C)S(=O)(=O)c1ccc(C(=O)Nc2nnc(SCc3cccc4ccccc34)s2)cc1 returned SENP1 FRET inh -1, ATG4B inhibitor 18, GRIN3A LBD mod 26*, UCH37 DUB inh -132 and NadD inh 28.
`COc1ccc(-c2noc(CSc3nc4ccccc4c(=O)n3-c3ccccc3)n2)cc1` gave SENP1 FRET inh 0, ATG4B inhibitor 2, GRIN3A LBD mod 0, UCH37 DUB inh 1 and NadD inh -7.
Screening Cc1noc(C)c1CSc1nc2ccccc2c(=O)n1-c1ccccc1 returned SENP1 FRET inh 0, ATG4B inhibitor 54*, GRIN3A LBD mod -6, UCH37 DUB inh 5 and NadD inh -4.
`O=C1C(Cc2ccccc2)Nc2ncnc(N3CCc4ccccc4C3)c2N1Cc1ccccc1` (stereo not given) gave SENP1 FRET inh -22, ATG4B inhibitor -4, GRIN3A LBD mod -2, UCH37 DUB inh -1 and NadD inh 40*.
COc1cc(/C=C2/C(=O)ON=C2c2ccccc2)ccc1O was read as SENP1 FRET inh 2, ATG4B inhibitor 4, GRIN3A LBD mod 11*, UCH37 DUB inh -3 and NadD inh 4.
`O=c1c(O)c(-c2ccccc2)oc2cc(O)ccc12` gave SENP1 FRET inh -26 and NadD inh 4.
Screening O=C(CSc1ncn(-c2ccccc2)n1)Nc1ccc2c(c1)OCO2 returned SENP1 FRET inh 2, ATG4B inhibitor -10, GRIN3A LBD mod 13*, UCH37 DUB inh 4 and NadD inh 1.
`FC(F)Oc1ccc(NC(=S)NC23CC4CC(CC(C4)C2)C3)cc1` gave SENP1 FRET inh 3, ATG4B inhibitor -2, GRIN3A LBD mod 12*, UCH37 DUB inh 4 and NadD inh 3.
For CCOC1=CC2=C(C(=O)C(Cl)=CC2=O)[C@@H]2CN(S(=O)(=O)c3ccc(C)cc3)[C@@H](c3ccccc3)[C@H]12 the results were SENP1 FRET inh -10 and NadD inh 37*.
`CN1CCN(S(=O)(=O)c2ccc(NC(=O)Nc3cccc(Cl)c3)cc2)CC1` gave SENP1 FRET inh 5, ATG4B inhibitor -5, GRIN3A LBD mod 14*, UCH37 DUB inh 2 and NadD inh -2.
For O=C(NN=Cc1ccc2c(c1)OCO2)c1sc2cc(Cl)ccc2c1Cl the results were UCH37 DUB inh -7.
For Oc1cccc(C=NN2CCCCC2)c1O the results were UCH37 DUB inh 0.
For Cc1ccc(C=NNC(=O)COc2ccc(Cl)c(C)c2)o1 the results were UCH37 DUB inh 7.
`CC(=NNC(=O)c1ccoc1C)c1ccc(Cl)s1` gave UCH37 DUB inh 7.
COc1cccc(C=Nn2c(C3CCCCC3)n[nH]c2=S)c1 was read as UCH37 DUB inh 4.
O=C(Nc1cccnc1)c1sc(Nc2ccccc2)nc1-c1ccccc1 was read as SENP1 FRET inh -35, ATG4B inhibitor -11, GRIN3A LBD mod 27*, UCH37 DUB inh -273 and NadD inh 2.
Screening Cc1ccc(C2OC(=O)C=C2c2ccccc2)cc1 (stereo not given) returned SENP1 FRET inh 3, ATG4B inhibitor -7, GRIN3A LBD mod -1, UCH37 DUB inh 24* and NadD inh -3.
`O=C(Nc1ccc(OC(F)(F)F)cc1)Nc1cccnc1` gave SENP1 FRET inh 2, ATG4B inhibitor -3, GRIN3A LBD mod 11*, UCH37 DUB inh 1 and NadD inh -1.
Screening COc1ccc2c(c1)C(=NOC(=O)c1cccs1)CCC2 returned UCH37 DUB inh 5.
`CCOC(=O)N1CCN(Cc2nc(-c3cccc(Cl)c3)no2)CC1` gave SENP1 FRET inh 2, ATG4B inhibitor -2, GRIN3A LBD mod -1, UCH37 DUB inh 0 and NadD inh -2.
Cc1cc(-c2cccc([N+](=O)[O-])c2)nc2ccc3ccccc3c12 was read as SENP1 FRET inh -7, ATG4B inhibitor 5, GRIN3A LBD mod 27*, UCH37 DUB inh 2 and NadD inh 4.
Screening Cc1cccc2sc(NC(=O)c3ccc(NS(=O)(=O)c4cccs4)cc3)nc12 returned SENP1 FRET inh -1, ATG4B inhibitor 2, GRIN3A LBD mod 36*, UCH37 DUB inh -37 and NadD inh 24.
For COc1ccc(NC(=O)/C=C/c2cc(Br)ccc2OC)cc1 the results were SENP1 FRET inh 1, ATG4B inhibitor -13, GRIN3A LBD mod 15*, UCH37 DUB inh 1 and NadD inh -11.
`Cc1ccc(C=NNC(=O)CNC(=O)c2cccs2)cc1` gave UCH37 DUB inh 0.
`O=C(CN1CCN(Cc2ccccc2)CC1)c1ccccc1` gave SENP1 FRET inh -8, ATG4B inhibitor -1, GRIN3A LBD mod -1, UCH37 DUB inh -2 and NadD inh 3.
